This note sets out measurements from ChEMBL document CHEMBL1138217, “Rapid discovery and structure-activity profiling of novel inhibitors of human immunodeficiency virus type 1 protease enabled by the copper(I)-catalyzed synthesis of 1,2,3-triazoles and their further functionalization” (J Med Chem, 2006).

pIC50, pKi: −log10 of the molar value. A value given as a limit tells only on which side of the number the result lay.

The first assay concerns the target Human immunodeficiency virus type 1 protease (Human immunodeficiency virus 1, UniProt Q72874). As to the kind of experiment: Inhibition of HIV1 protease. The procedure, abridged:
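HIV-1 protease (SF-2-WTQ7K-Pr construct for the isolated inhibitors) at 20 µg/mL with 50 µM fluorogenic substrate Abz-Thr-Ile-Nle/Phe-(p-NO2)Gln-Arg-NH2, in 0.1 M MES, 0.2 M NaCl, pH 5.25, 5% (v/v) glycerol. Crude mixtures were screened at 5 µM as percent inhibition.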
With `CC(C)(C)OC(=O)N[C@@H](Cc1ccccc1)[C@H](Cc1ccccc1)N=[N+]=[N-]`, the pKi (as a rule, the negative decadic logarithm of the Ki, by convention in mol/L) was 4.51.

With `CC[C@@H](O)c1c(CN2CCN(c3cc(C)ccc3C)CC2)nnn1[C@@H](Cc1ccccc1)[C@H](Cc1ccccc1)NC(=O)OC1CCCC1`, the pKi is 7.38.

`Cc1ccc(C)c(N2CCN(Cc3nnn([C@@H](Cc4ccccc4)[C@H](Cc4ccccc4)NC(=O)OC4CCCC4)c3[C@H](C)O)CC2)c1` showed a pKi of 8.00.

For the compound `Cc1ccc(Cl)cc1N1CCN(Cc2cn([C@@H](Cc3ccccc3)[C@H](Cc3ccccc3)NC(=O)CC3CCCC3)nn2)CC1`, the negative-log Ki (pKi) was less than 5.60.

With `Cc1ccc(C)c(N2CCN(Cc3nnn([C@@H](Cc4ccccc4)[C@H](Cc4ccccc4)NC(=O)OC4CCCC4)c3CO)CC2)c1`, the pKi is 7.85.

In turn, `CC[C@H](O)c1c(CN2CCN(c3cc(C)ccc3C)CC2)nnn1[C@@H](Cc1ccccc1)[C@H](Cc1ccccc1)NC(=O)OC1CCCC1` gave a pKi of 7.57.

Consider `Cc1ccc(C)c(N2CCN(Cc3cn([C@@H](Cc4ccccc4)[C@H](Cc4ccccc4)NC(=O)OC4CCCC4)nn3)CC2)c1`, for which the pIC50 (in general, −log10 of the IC50, conventionally taken in molar units) was less than 4.60 and the pKi was 7.49.

In the case of `Cc1ccc(Cl)cc1N1CCN(Cc2nnn([C@@H](Cc3ccccc3)[C@H](Cc3ccccc3)NC(=O)OC3CCCC3)c2[C@H](C)O)CC1`, the pKi is 7.68.

For the compound `Cc1ccc(Cl)cc1N1CCN(Cc2nnn([C@@H](Cc3ccccc3)[C@H](Cc3ccccc3)NC(=O)OC3CCCC3)c2[C@@H](C)O)CC1`, the pKi is 7.55.

As to `Cc1ccc(C)c(N2CCN(Cc3nnn([C@@H](Cc4ccccc4)[C@H](Cc4ccccc4)NC(=O)OC4CCCC4)c3[C@@H](C)O)CC2)c1`, the pKi is 7.60.

The compound `Cc1ccc(Cl)cc1N1CCN(Cc2nnn([C@@H](Cc3ccccc3)[C@H](Cc3ccccc3)NC(=O)OC3CCCC3)c2CO)CC1` had a pKi of 8.10.

In turn, `CC(C)C[C@H](NC(=O)OC1CCCC1)[C@H](Cc1ccccc1)n1cc(CN2CCN(c3cccc(C(F)(F)F)c3)CC2)nn1` had a pKi of 7.07.

The compound `O=C(N[C@@H](Cc1ccccc1)[C@H](Cc1ccccc1)n1cc(CN2CCN(c3cccc(C(F)(F)F)c3)CC2)nn1)OC1CCCC1` (stereo in doubt; (S,S)-7d) [listing 1 of 2 here] had a pKi of 7.01.

The compound `Cc1ccc(C)c(N2CCN(Cc3nnn([C@@H](Cc4ccccc4)[C@H](Cc4ccccc4)NC(=O)OC4CCCC4)c3[Si](C)(C)C)CC2)c1` gave a pKi of less than 5.60.

In the case of `Cc1ccc(Cl)cc1N1CCN(Cc2cn([C@@H](Cc3ccccc3)[C@H](Cc3ccccc3)NC(=O)O[C@@H]3CCOC3)nn2)CC1`, the pKi is 7.08.

`Cc1ccc(Cl)cc1N1CCN(Cc2cn([C@@H](Cc3ccccc3)[C@H](Cc3ccccc3)NC(=O)OC3CCCC3)nn2)CC1` had a pKi of 7.64.

The target of a further assay is Human immunodeficiency virus type 1 protease (Human immunodeficiency virus 1) (UniProt Q72874). The experiment in a line: Inhibition of HIV1 protease at 5 uM. The procedure, abridged: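 Crude click-reaction DMSO mixtures (azide-alkyne, CuSO4 with copper turning, 1:1 tBuOH/H2O, 50 °C, 5 days) diluted to 5 µM in 0.1 M MES, 0.2 M NaCl, pH 5.25, 5% glycerol; HIV-1 protease 20 µg/mL plus fluorogenic substrate 50 µM added; fluorescence read directly in microplate; percent inhibition; TL-3 100 nM positive control.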
For `Cc1ccc(Cl)cc1N1CCN(Cc2cn([C@@H](Cc3ccccc3)[C@H](Cc3ccccc3)NC(=O)CC3CCCC3)nn2)CC1`, the inhibition (usually the change of the read-out against control, counted positive when it falls) is 28%.

With `Cc1ccc(C)c(N2CCN(Cc3cn([C@@H](Cc4ccccc4)[C@H](Cc4ccccc4)NC(=O)OC4CCCC4)nn3)CC2)c1`, the inhibition was 94%.

`CC(C)C[C@H](NC(=O)OC1CCCC1)[C@H](Cc1ccccc1)n1cc(CN2CCN(c3cccc(C(F)(F)F)c3)CC2)nn1` displayed an inhibition of 50%.

The compound `Cc1c(Cl)cccc1N1CCN(Cc2cn([C@@H](Cc3ccccc3)[C@H](Cc3ccccc3)NC(=O)OC3CCCC3)nn2)CC1` gave an inhibition of 86%.

Compound `O=C(N[C@@H](Cc1ccccc1)[C@H](Cc1ccccc1)n1cc(CN2CCN(c3cccc(C(F)(F)F)c3)CC2)nn1)OC1CCCC1` (stereo in doubt; (S,S)-7d) [listing 2 of 2 here] had an inhibition of 87%.

In the case of `O=C(N[C@@H](Cc1ccccc1)[C@H](Cc1ccccc1)n1cc(CN2CCN(c3cccc(C(F)(F)F)c3)CC2)nn1)OC1CCCC1` (stereo in doubt; (S,S)-11s), the inhibition amounted to 86%.

Consider `Cc1ccc(Cl)cc1N1CCN(Cc2cn([C@@H](Cc3ccccc3)[C@H](Cc3ccccc3)NC(=O)OCC3CCCCC3)nn2)CC1`, for which the inhibition worked out at 53%.

The compound `Cc1ccc(Cl)cc1N1CCN(Cc2cn([C@@H](Cc3ccccc3)[C@H](Cc3ccccc3)NC(=O)O[C@@H]3CCOC3)nn2)CC1` yielded an inhibition of 71%.

Consider `Cc1ccc(Cl)cc1N1CCN(Cc2cn([C@@H](Cc3ccccc3)[C@H](Cc3ccccc3)NC(=O)NC3CCCCC3)nn2)CC1`, for which the inhibition worked out at 15%.

Consider `Cc1ccc(Cl)cc1N1CCN(Cc2cn([C@@H](Cc3ccccc3)[C@H](Cc3ccccc3)NC(=O)c3ccco3)nn2)CC1`, for which the inhibition worked out at 25%.

On to `Cc1ccc(Cl)cc1N1CCN(Cc2cn([C@@H](Cc3ccccc3)[C@H](Cc3ccccc3)NC(=O)O[C@H]3CCOC3)nn2)CC1`, for which the inhibition came out at 85%.

As for `COc1ccccc1N1CCN(Cc2cn([C@@H](Cc3ccccc3)[C@H](Cc3ccccc3)NC(=O)OC3CCCC3)nn2)CC1`, the inhibition came out at 38%.

Compound `Cc1cccc(N2CCN(Cc3cn([C@@H](Cc4ccccc4)[C@H](Cc4ccccc4)NC(=O)OC4CCCC4)nn3)CC2)c1` registered an inhibition of 87%.

In turn, `CCOC(=O)N[C@@H](Cc1ccccc1)[C@H](Cc1ccccc1)n1cc(CN2CCN(c3cc(Cl)ccc3C)CC2)nn1` returned an inhibition of 41%.

For `O=C(N[C@@H](Cc1ccccc1)[C@H](Cc1ccccc1)n1cc(CN2CCC(n3c(=O)[nH]c4ccccc43)CC2)nn1)OC1CCCC1`, the inhibition was determined as 23%.

In the case of `Cc1ccc(Cl)cc1N1CCN(Cc2cn([C@@H](Cc3ccccc3)[C@H](Cc3ccccc3)NC(=O)OC3CCCC3)nn2)CC1`, the inhibition came out at 94%.

In turn, `O=C(N[C@@H](Cc1ccccc1)[C@H](Cc1ccccc1)n1cc(CN2CCN(c3ccncc3)CC2)nn1)OC1CCCC1` registered an inhibition of 12%.
